Screening results (PubChem)
The list is not random: actives were taken first. Their share in the collection is about 1.4%.
MT1-MMP act inh: MT1-MMP (human) activation inhibition; AID 651647; GFP/RFP ratio change, % at 20 µM; P50281; 360,000 tested, 0.061% active; HT1080 RFP-PRO-GFP cells, GFP/RFP ratio fluorescence, overnight; percent of plate control window, DMSO zero;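 active = GFP/RFP ratio change of at least 30% with cell ATP level not reduced by more than half and red fluorescence within 50% of control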
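Read-out: GFP/RFP fluorescence ratio; Test system: RFP-PRO-GFP reporter HT1080 cells; Compound dosing: single-point 20 µM compound, 1% DMSO; Times: overnight compound exposure at 37 °C.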
SKN-1 inh: C. elegans SKN-1 inhibition; AID 624304; C. elegans VP596 Pgst-4::GFP/RFP ratio, acrylamide-induced, 24 h; inhibition, % at 21.8 µM; 360,000 tested, 0.49% active;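 active = interference check ratio from 0.5 to 1.5 plus GFP to RFP signal ratio inhibition reaching or exceeding a fixed threshold, cut at about 30% in these data, passing the limit was not always enough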
iPSC survival up: increases survival of single human iPS cells. hiPSC single-cell survival, ATPlite luminescence; 100% = ROCK inhibitor wells, 0% = DMSO. survival enhancement, % at 20 µM. 360,000 tested, 0.044% active. AID 602274; in the data active = survival enhancement above about 18%;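 note: cells exposed to compounds for 16 hours before the ATP read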
CendR NRP1 mod: alters CendR peptide binding to human NRP-1 | FAM-RPARPAR peptide binding to NRP-1, fluorescence polarization | inhibition, % at 25 µM | 360,000 tested, 0.85% active;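 active = inhibition or corrected inhibition above about 18%, plus a signal ratio from 0.5 to 1.5, limit read from the data, passing the limit was not always enough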
Target sequence (O14786 whole entry, looked up): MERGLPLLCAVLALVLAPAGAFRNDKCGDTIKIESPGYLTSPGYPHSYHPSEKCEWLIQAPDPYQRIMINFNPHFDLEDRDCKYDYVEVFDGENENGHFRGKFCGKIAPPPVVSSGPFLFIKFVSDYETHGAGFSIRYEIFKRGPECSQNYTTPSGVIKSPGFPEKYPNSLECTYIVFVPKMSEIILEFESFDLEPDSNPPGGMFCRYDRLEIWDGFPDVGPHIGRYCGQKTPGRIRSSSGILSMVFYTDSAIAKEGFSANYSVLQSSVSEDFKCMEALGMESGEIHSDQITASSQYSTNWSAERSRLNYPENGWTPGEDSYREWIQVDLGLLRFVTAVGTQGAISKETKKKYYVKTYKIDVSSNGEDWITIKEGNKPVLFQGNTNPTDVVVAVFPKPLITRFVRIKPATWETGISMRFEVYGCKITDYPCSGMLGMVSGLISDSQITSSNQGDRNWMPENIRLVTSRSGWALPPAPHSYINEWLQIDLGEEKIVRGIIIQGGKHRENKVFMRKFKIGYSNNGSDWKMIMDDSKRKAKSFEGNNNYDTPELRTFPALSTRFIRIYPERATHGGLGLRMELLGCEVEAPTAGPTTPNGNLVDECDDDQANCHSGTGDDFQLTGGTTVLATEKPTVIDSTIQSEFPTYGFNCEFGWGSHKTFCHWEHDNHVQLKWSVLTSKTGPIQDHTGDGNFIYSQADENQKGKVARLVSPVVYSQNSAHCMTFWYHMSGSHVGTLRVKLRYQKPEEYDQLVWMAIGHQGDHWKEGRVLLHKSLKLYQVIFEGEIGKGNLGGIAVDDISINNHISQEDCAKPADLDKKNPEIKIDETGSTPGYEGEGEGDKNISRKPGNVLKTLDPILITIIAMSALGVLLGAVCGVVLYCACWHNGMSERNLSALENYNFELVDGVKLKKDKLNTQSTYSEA
Active calls of the source: *; x = not tested or not shown.

SMILES	MT1-MMP act inh	SKN-1 inh	iPSC survival up	CendR NRP1 mod
COc1ccc([C@H]2/C=C\CN(S(C)(=O)=O)[C@@H](C)C(=O)N2Cc2ccc(F)cc2)cc1	6	-18	3	22*
CCCCn1nnnc1C(c1cc2ccccc2o1)N1CCCCC1 (stereo not drawn)	3	8	0	-11
Clc1ccccc1OCc1nn[nH]n1	0	-3	-1	30*
c1coc(C2=NC(c3ccco3)C(c3ccco3)N2)c1 (stereo not drawn)	0	14	-2	-7
O=C(Nc1cccc(C(=O)N2CCOCC2)c1)c1ccc([N+](=O)[O-])cc1	-1	-8	0	19*
Cc1ccc(N=C/C(C(=O)C(F)(F)F)=C(\O)c2ccco2)cc1Cl	0	57*	-2	-5
O=C(Cc1cccc([N+](=O)[O-])c1)Nc1cccc(C(=O)N2CCOCC2)c1	3	10	-4	7
CC(C)Oc1cccc(C(=O)Nc2ccc(CN3CCOCC3)cc2)c1	1	35*	-3	3
COc1cccc(C(NC(C)=O)c2nc(-c3ccc(OC)nc3)cs2)c1 (stereo not drawn)	1	11	2	7
O=C(CCNC(=O)c1ccc(Cl)cc1)NN1C(=O)NC2(CCCCC2)C1=O	1	3	0	20*
CCC1(O)CC(c2ccccc2)=NN1C(=O)c1ccccc1F (stereo not drawn)	1	-3	-1	4
COc1ccc(OC)c(N)c1	37*	69	1	14
COc1ccc(Oc2c(C=O)c3ccccc3n2C)cc1	5	2	0	26*
Cc1ccc(Oc2c(C=O)c3ccccc3n2C)cc1	-8	6	0	12
CCCc1nc(SCC(=O)Nc2nc3c(s2)CCCC3)c2ccccc2n1	-4	6	22*	2
CSc1ccccc1C(=O)NCCOc1cccc(C)c1	-4	40*	0	2
COc1ccc(-c2ccc(OC)c([C@H]3[C@H]4C=CC[C@@H](C)[C@@H]4C(=O)N3Cc3ccccc3)c2)cc1C	-14	9	0	29*
O=C(c1cccs1)N1CCc2c([nH]c3ccccc23)C1c1ccc(Cl)cc1 (stereo not drawn)	-8	50*	4	8
Cc1ccc(C(=O)NNC(=O)CSc2nnc(C(C)C)n2C)cc1	0	-3	0	20*
CCS(=O)(=O)c1ncc(Cl)c(C(=O)Nc2ccc(S(=O)(=O)N(C)c3ccccc3)cc2)n1	-8	-7	21*	-6
CCOc1ccc2nc(NC(=O)c3ccc(S(=O)(=O)N4CCOCC4)cc3)sc2c1	5	35*	-2	-14
COC(=O)CCC(=O)OC1(C)C(=O)C=C2C=C(C3CC3)N(Cc3ccco3)C=C2C1=O (stereo not drawn)	-1	18	4	36*
CCC1CCCCN1CCN1C(=O)C2C(C(=O)Nc3ccc(OC)cc3)C3C=CC2(O3)C1C(=O)NC1CCCCC1 (stereo not drawn)	0	37*	0	7
Cc1ccc(OCc2nnc(SCC(=O)c3ccccc3)n2-c2ccccc2)cc1	22	-9	-1	-1
N#C/C(=C\c1ccc(OC(=O)c2ccc(Br)s2)cc1)c1nc2ccccc2[nH]1	-18	-9	-2	12
SMILES	MT1-MMP act inh	SKN-1 inh	iPSC survival up	CendR NRP1 mod
CCC(=O)N(Cc1cc2cc(OC)ccc2[nH]c1=O)c1ccccc1OC	-2	6	0	-6
COc1ccc(CC(=O)OC(C)C(=O)NC2CCCCC2C)cc1 (stereo not drawn)	12	11	2	17
Cn1c(N/N=C/c2ccccc2)nc2sc3c(c2c1=O)CCC3	5	48*	-3	0
O=C(COC(=O)Cc1ccc(S(=O)(=O)N2CCOCC2)s1)Nc1ccccc1Cl	-2	9	1	7
Cn1c(=O)c2[nH]c(CNc3ccc(C(=O)O)cc3)nc2n(C)c1=O	1	11	-1	8
CCCCCNC(=O)c1ccccc1SC	-3	35*	1	-10
CCCn1cnc2cc(NCc3ccccn3)ccc21	3	2	-4	1
CC(C)C(c1nnnn1Cc1ccc(F)cc1)N1CCN(C2CCCCC2)CC1 (stereo not drawn)	1	11	-6	-6
Cc1cc(NC(=O)COC(=O)c2ccc(C)c(C)c2)no1	-3	-3	-1	26*
C=CCNC(=S)NNc1nc(N2CCCC2)nc(N2CCCC2)n1	-2	5	0	0
CCCn1c(C)cc(C(=O)CSc2nc3nc(C)cc(C)n3n2)c1C	3	7	0	33*
O=C(Nc1ccccn1)c1cccc(S(=O)(=O)N2CCCC2)c1	-1	6	0	2
CCCOc1ccc(-c2c(=O)n(OCc3ccc([N+](=O)[O-])cc3)c3ccccc3[n+]2[O-])cc1	6	-8	0	-2
CCn1nnc2sc3c(c2c1=O)CCC(C)C3 (stereo not drawn)	1	36*	-1	9
Cc1cc(NC(=O)CCC(=O)N(Cc2ccco2)C(C)(C)C(=O)NC2CCCCC2)no1	-2	-16	0	-3
Brc1ccc(-c2noc(-c3ccccn3)n2)o1	-2	66*	0	-1
Cc1ccc(CNC(=O)c2ccccc2NC(=O)C2=CSCCO2)cc1	3	6	0	8
O=[N+]([O-])c1ccccc1-c1nc(-c2ccc(Br)o2)no1	-4	58*	0	-4
CN(C)c1ccc(N2[C@@H](CC(=O)O)c3cc(C(F)(F)F)ccc3S2(=O)=O)cc1	2	9	-3	25*
CC(=O)c1ccc(NC(=O)C2Cc3ccccc3CN2C(=O)c2ccccc2)cc1 (stereo not drawn)	-1	1	0	-14
CCCOc1cc(NCc2ccccc2)c2ncn(C(C)C)c2c1	0	31	-1	-8
CCN1C(=O)[C@H]2[C@H]3CN=C(SCc4ccc(C(=O)OC)cc4)N3[C@@](Cc3ccccc3)(C(=O)OC)[C@H]2C1=O	0	-5	-1	-7
O=C(Nc1ccccc1)c1nc[nH]c1C(=O)N1CCc2ccccc2C1	3	10	1	5
Cc1ccc(NC(=O)c2nc[nH]c2C(=O)N[C@@H](C)c2ccccc2)cc1	6	-9	-4	32*
COc1cccc2cc(-c3nc(-c4cccs4)cs3)c(=O)oc12	-1	14	1	47*
COc1cccc(C(=O)c2c(C)c(CCC#N)n3ccccc23)c1OC	3	4	-2	1
